ChEMBL document CHEMBL4414563, “Pyrimidine Nucleosides from Streptomyces sp. SSA28” (J Nat Prod, 2019)
Counter-ions that a name gives are not always drawn.

System: HCT-116
Assay: Cytotoxicity against human HCT116 cells assessed as reduction in cell viability after 24 hrs by SRB assay
Type: functional, cell-based
Conditions: HCT-116, 24 h
How it was run: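 Human colon cancer HCT-116 cells, read out by sulforhodamine B (SRB) staining, with adriamycin as the positive control.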

SMILES	IC50 [µM]
CCC(=O)Nc1ccn([C@H]2CC[C@H](O)[C@@H](C)O2)c(=O)n1	> 20
CC(=O)Nc1ccn([C@H]2CC[C@H](O)[C@@H](C)O2)c(=O)n1	> 20
C[C@H]1O[C@@H](n2ccc(NC(=O)CC(C)(C)O)nc2=O)CC[C@@H]1O	> 20
CC(C)C(=O)Nc1ccn([C@H]2CC[C@H](O)[C@@H](C)O2)c(=O)n1	> 20
C/C=C(\C)C(=O)Nc1ccn([C@H]2CC[C@H](O[C@H]3O[C@H](C)[C@@H](N(C)C)[C@H](O)[C@H]3O)[C@@H](C)O2)c(=O)n1	6.45
CC(C)CCC(=O)Nc1ccn([C@H]2CC[C@H](O)[C@@H](C)O2)c(=O)n1	> 20
C[C@H]1O[C@@H](n2ccc(NC(=O)Cc3ccccc3)nc2=O)CC[C@@H]1O	> 20
CC(C)CCC(=O)Nc1ccn([C@H]2CC[C@H](O[C@H]3O[C@H](C)[C@@H](N(C)C)[C@H](O)[C@H]3O)[C@@H](C)O2)c(=O)n1	0.39
CC(=O)C(C)Nc1ccc(C(=O)Nc2ccn([C@H]3CC[C@H](O)[C@@H](C)O3)c(=O)n2)cc1 (some centres not stated)	> 20
CC(C)/C=C/C(=O)Nc1ccn([C@H]2CC[C@H](O)[C@@H](C)O2)c(=O)n1	> 20
COc1cccc2c1C(=O)c1c(O)c3c(c(O)c1C2=O)C[C@@](O)(C(=O)CO)C[C@@H]3O[C@H]1C[C@H](N)[C@H](O)[C@H](C)O1 [DOXORUBICIN HYDROCHLORIDE]	0.06
CC(C)C(=O)Nc1ccc(C(=O)Nc2ccn([C@H]3CC[C@H](O[C@H]4O[C@H](C)[C@@H](N(C)C)[C@H](O)[C@H]4O)[C@@H](C)O3)c(=O)n2)cc1	6.63
CC(C)=CC(=O)Nc1ccn([C@H]2C[C@@H](O)[C@H](O)[C@@H](C)O2)c(=O)n1	> 20
CC(C)=CCC(=O)Nc1ccn([C@H]2CC[C@H](O)[C@@H](C)O2)c(=O)n1	> 20
CC(C)/C=C/C(=O)Nc1ccn([C@H]2CC[C@H](O[C@H]3O[C@H](C)[C@@H](N(C)C)[C@H](O)[C@H]3O)[C@@H](C)O2)c(=O)n1	0.78
CC(C)CC(=O)Nc1ccn([C@H]2CC[C@H](O[C@H]3O[C@H](C)[C@@H](N(C)C)[C@H](O)[C@H]3O)[C@@H](C)O2)c(=O)n1	2.14
CCC(C)/C=C/C(=O)Nc1ccn([C@H]2CC[C@H](O[C@H]3O[C@H](C)[C@@H](N(C)C)[C@H](O)[C@H]3O)[C@@H](C)O2)c(=O)n1 (some centres not stated)	0.89
